Results from different studies.
Each line is one published result; the experiments were not run side by side.
Effect on: cell growth or viability

Structure (SMILES) | cell line | test | setting | IC50
NCCCOc1cc(NC(=O)c2cc(OCCN)cc(C(=O)Nc3cc(OCCCN)c4ccccc4n3)n2)nc2ccccc12 | U2OS | ATP luminescence | 72 h | 14.1 µM
COC(=O)c1ccc(-n2nc(SC)nc2N)cc1 | RPE-1 | MTT |  | 37.3 µM
CN(C)CCOc1cc(NC(=O)c2cc(Cl)cc(C(=O)Nc3cc(OCCN(C)C)c4ccccc4n3)n2)nc2ccccc12 | U2OS | ATP luminescence | 72 h | 2.2 µM
CC(C)[C@H](N)C(=O)N1CCC[C@H]1B(O)O | NB-4 | ATP luminescence | 48 h | 0.1 µM
NCCOc1cc(NC(=O)c2cc(OCc3c[nH]nn3)cc(C(=O)Nc3cc(OCCN)c4ccccc4n3)n2)nc2ccccc12 | U2OS | ATP luminescence | 72 h | > 40 µM
N[C@@H](CC(=O)N1CCN(C(c2ccc(F)cc2)c2ccc(F)cc2)CC1)C(=O)N1Cc2ccccc2C1 | SKM-1 | ATP luminescence | 48 h | 0.346 µM
COc1cc(Nc2nccc(-c3cnn4nc(OC)ccc34)n2)cc(C(F)(F)F)c1 | RL95-2 | ATP luminescence |  | 1 µM
CSc1nc(/N=C/c2ccc(O)cc2)n(-c2ccc(C(=O)O)cc2)n1 | RPE-1 | MTT |  | 39.1 µM
CC(C)C[C@H](NC(=O)[C@H](Cc1ccccc1)NC(=O)c1cnccn1)B(O)O | RL95-2 | ATP luminescence |  | 0.012 µM
FC(F)(F)c1ccc(C(c2c[nH]c3ccccc23)c2c[nH]c3ccccc23)cc1 | U2OS | ATP luminescence | 22 h | 12.6 µM
CC[C@@H](C)[C@H](N)C(=O)N1Cc2ccccc2C1 | HEL | ATP luminescence | 48 h | > 60 µM
COc1cc(/C=N/c2nc(SC)nn2-c2ccc(C(=O)O)cc2)ccc1O | RPE-1 | MTT |  | 29.8 µM
COC(=O)C(C)n1c(C=O)ccc1CO (centres unmarked) | Hepa-1c1c7 | crystal violet | 48 h | > 100 µM
O=C(Nc1cc(OCCN2CCCC2)c2ccccc2n1)c1cc(OCCN2CCCC2)cc(C(=O)Nc2cc(OCCN3CCCC3)c3ccccc3n2)n1 | U2OS | ATP luminescence | 72 h | 2.1 µM
O=C(O)c1ccc(-n2nc(Oc3ccccc3)nc2/N=C/c2cc([N+](=O)[O-])ccc2O)cc1 | RPE-1 | MTT |  | 26.8 µM
C[S@@+]([O-])CCCCN=C=S | Hepa-1c1c7 |  |  | 15.2 µM
COc1cccc2c1C(=O)c1c(O)c3c(c(O)c1C2=O)C[C@@](O)(C(=O)CO)C[C@@H]3O[C@H]1C[C@H](N)[C@H](O)[C@H](C)O1 | RPE-1 | MTT |  | 22.6 µM
CN1c2ccccc2C(=O)N2[C@H](C(=O)Nc3ccc(/C=C/C(=O)NO)cc3)Cc3c([nH]c4ccccc34)[C@@H]12 | HEL |  |  | 0.34 µM
NCCCOc1cc(NC(=O)c2cc(Cl)cc(C(=O)Nc3cc(OCCCN)c4ccccc4n3)n2)nc2ccccc12 | U2OS | ATP luminescence | 72 h | 0.3 µM
CSc1nc(/N=C/c2cc([N+](=O)[O-])ccc2O)n(-c2ccc(C(=O)O)cc2)n1 | RPE-1 | MTT |  | 24 µM
NCCCOc1cc(NC(=O)c2cc(OCc3c[nH]nn3)cc(C(=O)Nc3cc(OCCCN)c4ccccc4n3)n2)nc2ccccc12 | U2OS | ATP luminescence | 72 h | > 40 µM
Nc1ncc(-c2cnn(C3CCNCC3)c2)cc1-c1nnc(CC2CC2)o1 | NB-4 | trypan blue | 72 h | 0.846 µM
COc1cc(OC)c2c(=O)cc(-c3ccc(N(C)C)cc3)oc2c1-c1c(OC)cc(OC)c2c(=O)cc(-c3ccc(N(C)C)cc3)oc12 | HeLa | MTT | 48 h | 43.8 µM
COc1cc(C(=O)Nc2cc(OCCN3CCCC3)c3ccccc3n2)nc(C(=O)Nc2cc(OCCN3CCCC3)c3ccccc3n2)c1 | U2OS | ATP luminescence | 72 h | 1.6 µM
CSc1nc(/N=C/c2cc(Br)ccc2O)n(-c2ccc(C(=O)O)cc2)n1 | RPE-1 | MTT |  | 37.6 µM
COc1cc(-c2ncn(/C=C\C(=O)OC(C)C)n2)cc(C(F)(F)F)c1 | HEL |  | 72 h | 0.104 µM
CSc1nc(/N=C/c2cc(C)ccc2O)n(-c2ccc(C(=O)O)cc2)n1 | RPE-1 | MTT |  | 36 µM
NCCCOc1cc(NC(=O)c2cccc(C(=O)Nc3cc(OCCCN)c4ccccc4n3)n2)nc2ccccc12 | U2OS | ATP luminescence | 72 h | 1.5 µM
CC1=CC(C)(C)N(Cc2ccccc2)c2ccc(O)cc21 | PLC5 | MTT | 72 h | 11 µM
